Many of the other results were omitted from the sample, so hits are more common in it than they were.
HEK293 NFkB inh: lowers PMA/ionomycin-induced NF-kB signal in HEK293 cells; HEK-293 NF-kB luciferase reporter, luminescence; inhibition, % at 3 µM; actives 0.21% (n = 62,000);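 active = inhibition above the mean of all tested compounds plus 3 SD, cut at about 40% in these data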;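 note: 0% = stimulated DMSO wells and 100% = 10 µM reference inhibitor 5653914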
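Signal: luciferase luminescence; Material: HEK-293 cells with stable firefly luciferase reporter driven by four HIV NF-kB elements; Probe or stimulus: PMA with ionomycin; Replication: tested once; Times: 1 h compound pretreatment, then 16 h stimulation at 37 °C, 5% CO2; Benchmarks: DMSO and 10 µM reference inhibitor; Evaluation: per-plate % inhibition versus controls.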
D1 allo mod: allosterically modulates the human D1 dopamine receptor | P21728 | HEK293 D1, CRE-luciferase, dopamine EC30 potentiation; actives deviate in either direction | B-score at 10 µM | actives 5.9% (n = 58,000) | AID 641;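 active = luminescence count or its row- and column-corrected plate score outside the 99.7% band of the plate's sample wells, on either side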
AP ELISA ortho: alternative pathway complement inhibition, orthogonal assay; Human serum alternative complement pathway, LPS-coated ELISA, C3 deposition; tested in compound mixtures; inhibition, % at 5 µM; actives 0.08% (n = 62,000); AID 1235;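 active = inhibition above 30% in each of the two pooled mixtures holding the compound, so the lower value exceeds 30%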;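 note: 0% = serum in Mg-EGTA without compound and 100% = EDTA serum blank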
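Test system: human serum alternative complement pathway, C3 deposition on LPS-coated wells; also added: Plate-bound LPS; doses: 5 µM per compound in ten-compound mixtures; schedule: 1 h at 37 °C; detection: Anti-C3 ELISA, OD 450 nm; evaluation: percent inhibition of C3 deposition onto LPS; repeats: two pool placements per compound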
hDAT+cocaine: changed human dopamine transporter uptake under cocaine IC80. LLC-PK1 hDAT cells, [14C]-dopamine uptake with cocaine IC80; actives deviate in either direction. Q01959. AID 449768. actives 1.3% (n = 110,000). B-score at 10 µM;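 active = Z score or B-score, a plate-position-corrected score, falls beyond the plate's 99.7% confidence bounds, in either direction; inactive = both scores lie inside the 99.7% bounds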;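 note: scored against the spread of the other compound wells on the same plate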
E coli RNAP: Escherichia coli RNA polymerase inhibition. P0A8V2. E. coli RNA polymerase, fluorescence transcription assay. inhibition, %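 (tested at 10 µM)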. actives 0.2% (n = 62,000); in the data active = inhibition above about 20%;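 note: 0% = enzyme without compound and 100% = no enzyme blank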
Target sequence (P0A8V2 whole entry, looked up): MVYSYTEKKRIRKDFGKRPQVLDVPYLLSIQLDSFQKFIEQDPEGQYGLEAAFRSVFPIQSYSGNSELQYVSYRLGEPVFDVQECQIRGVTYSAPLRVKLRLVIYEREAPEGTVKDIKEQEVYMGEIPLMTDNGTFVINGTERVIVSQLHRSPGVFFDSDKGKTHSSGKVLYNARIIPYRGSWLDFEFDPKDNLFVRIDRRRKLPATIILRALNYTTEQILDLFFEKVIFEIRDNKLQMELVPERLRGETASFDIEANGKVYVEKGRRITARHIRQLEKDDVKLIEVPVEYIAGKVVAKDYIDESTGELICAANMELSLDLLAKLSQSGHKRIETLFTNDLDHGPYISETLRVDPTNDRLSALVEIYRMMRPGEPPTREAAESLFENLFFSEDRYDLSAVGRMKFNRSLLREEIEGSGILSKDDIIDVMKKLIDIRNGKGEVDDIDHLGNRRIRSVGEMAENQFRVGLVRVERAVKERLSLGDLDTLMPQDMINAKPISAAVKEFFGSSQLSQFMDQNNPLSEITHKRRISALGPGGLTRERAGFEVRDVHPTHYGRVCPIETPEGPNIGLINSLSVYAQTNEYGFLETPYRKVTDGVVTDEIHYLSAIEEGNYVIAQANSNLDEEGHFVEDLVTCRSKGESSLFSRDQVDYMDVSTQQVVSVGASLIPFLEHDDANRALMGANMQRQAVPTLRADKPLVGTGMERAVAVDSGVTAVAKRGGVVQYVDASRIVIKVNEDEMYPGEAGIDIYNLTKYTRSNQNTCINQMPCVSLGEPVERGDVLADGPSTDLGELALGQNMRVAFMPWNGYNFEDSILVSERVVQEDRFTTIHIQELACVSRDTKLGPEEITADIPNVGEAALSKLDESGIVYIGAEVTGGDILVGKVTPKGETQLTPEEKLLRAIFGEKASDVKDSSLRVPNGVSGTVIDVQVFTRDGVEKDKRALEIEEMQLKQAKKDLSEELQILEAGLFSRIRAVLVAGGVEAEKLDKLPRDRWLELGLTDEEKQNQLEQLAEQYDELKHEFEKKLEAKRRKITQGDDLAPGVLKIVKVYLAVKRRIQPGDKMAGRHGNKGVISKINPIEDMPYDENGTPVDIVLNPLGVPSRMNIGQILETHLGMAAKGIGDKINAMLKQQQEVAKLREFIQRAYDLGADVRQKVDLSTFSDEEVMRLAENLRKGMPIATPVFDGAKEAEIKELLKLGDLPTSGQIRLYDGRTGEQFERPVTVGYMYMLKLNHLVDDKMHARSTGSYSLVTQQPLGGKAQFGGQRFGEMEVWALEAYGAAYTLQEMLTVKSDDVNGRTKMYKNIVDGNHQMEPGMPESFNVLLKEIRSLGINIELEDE
D1 PAM confirm: D1 receptor (human) allosteric modulation, confirmed. shares compounds with D1 allo mod. HEK293 D1 CRE-luciferase, dopamine EC30 potentiation; active compounds read high. luminescence at 10 µM. actives 88% (n = 2,200). AID 642;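 active = luminescence in either of two replicates above the same-plate mean plus 3 SD of the low-dose dopamine control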
D1 ag no DA: activates D1 CRE-luciferase signal without dopamine present | shares compounds with D1 allo mod | HEK293 D1 CRE-luciferase, luminescence, no dopamine; active compounds read high | luminescence at 10 µM | actives 0.8% (n = 1,900); in the data active = luminescence above about 3900
Isoprot counter: isoproterenol response counter-screen activity for D1 modulators. shares compounds with D1 allo mod. HEK293 D1 CRE-luciferase, isoproterenol EC30 counter-screen. calls only at 10 µM. actives 63% (n = 2,200);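 active = luminescence in either replicate above plate mean of wells with a partly effective reference agonist dose plus 3 SD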;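 note: isoproterenol raises cAMP through native beta-adrenoceptor Gs so signal bypasses D1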
An asterisk follows results filed as active; i = inactive; x = no result shown; + = active, no number.

SMILES | HEK293 NFkB inh | D1 allo mod | AP ELISA ortho | hDAT+cocaine | E coli RNAP | D1 PAM confirm | D1 ag no DA | Isoprot counter
CCOc1ncccc1C(=O)Oc1ccc2c(c1)OCO2 | 2.3 | 3.17* | 0.4 | 0.678 | 3.9 | 8328* | 2048 | +
CCCN(CCC)S(=O)(=O)c1cc(Br)cc2c1N(C(=O)CC)CC2 | 9.7 | -0.781 | 8.0 | 0.5 | 4.8 | x | x | x
NCCCC[C@H](N)c1nnc([C@H](CCC(=O)O)NC(=O)C2CCNCC2)o1 | x | x | x | -0.151 | x | x | x | x
CCOC(=O)c1oc2cccc(O)c2c1CN1CCOCC1 | 3.0 | 5.81* | 5.4 | 0.004 | 6.7 | 7884* | 1544 | i
COc1ccc(Cl)cc1Nc1nc(C)cc(C)c1C(N)=O | x | x | x | 0.547 | x | x | x | x
COc1ccc(NC(=O)C2CC(c3ccc(OC)c(OC)c3)=NO2)cc1OC (stereo unspecified) | -0.1 | 7.07* | -2.6 | -0.223 | 6.8 | 12656* | 1588 | +
CCOC(=O)c1[nH]c2ccc(OC)cc2c1NC(=O)c1nonc1C | -2.0 | 8.71* | 2.3 | -0.0383 | 10.4 | 12456* | x | +
O=C(Nc1ccccn1)c1cc2ccccc2o1 | x | x | x | -1.24 | x | x | x | x
COc1ccc(Cl)cc1C(=O)CSc1nnnn1C1CCCCC1 | x | x | x | -0.23 | x | x | x | x
Cc1[nH]n(-c2ccccc2)c(=O)c1-c1ccc(Cl)cc1 | x | x | x | 0.464 | x | x | x | x
CN(C)c1ccc(N=Cc2ccco2)cc1 | 15.9 | -0.0048 | 10.7 | -0.136 | 9.7 | x | x | x
CCC(C)Sc1nc2c(cnn2-c2ccccc2)c(=O)[nH]1 (stereo unspecified) | 13.1 | 12.2* | 12.7 | -0.00175 | 4.4 | 13072* | 1680 | +
COc1cccc(-c2nn(-c3ccccc3)cc2C(=O)NCC(=O)O)c1 | 3.9 | -0.0643 | 2.1 | -0.0308 | 7.2 | x | x | x
COC(=O)c1sc2ccccc2c1C(=O)OC | 8.0 | 10.3* | 23.4 | 0.525 | -2.7 | 9140* | 1712 | i
O=C(Nc1scc(-c2ccccc2)c1C(=O)O)c1ccco1 | 3.1 | -0.34 | 16.2 | 1.52 | 2.9 | x | x | x
CCOC(=O)c1c(C)[nH]c(C(=O)Cn2c(=O)c3c(ncn3CC)n(Cc3ccccc3)c2=O)c1C | 5.8 | 13.4* | 2.0 | 0.676 | -2.9 | 20428* | 1684 | +
Cc1ccc2c(c1)NC(=O)C(CC(=O)N(C)Cc1ccccc1)O2 (stereo unspecified) | 12.9 | 0.536 | 3.5 | -0.0558 | 10.5 | x | x | x
CC1CCCCN1C(=O)CSc1nc(C2CC2)nc2c1cnn2-c1ccccc1 (stereo unspecified) | 13.4 | 4.01* | 7.9 | -0.269 | 0.7 | 7396* | 1340 | i
Cc1noc(C)c1CSc1nnc(-c2cc(Cl)ccc2Cl)n1N | 6.7 | 9.53* | 14.6 | -0.583 | 3.6 | 25992* | 1756 | +
COc1ccc(-c2cc(C(F)(F)F)n3nc(C(=O)N4CCCCC4)cc3n2)cc1 | x | 5.72* | 12.7 | -0.188 | -3.9 | 8620* | 1528 | i
c1coc(CNc2ncnc3sc4c(c23)CCCCC4)c1 | 4.8 | 11* | 6.1 | 0.749 | 3.0 | 11680* | 1516 | +
COC(=O)c1c(-c2ccc(F)cc2)csc1NC(=O)c1ccco1 | x | 3.32* | 2.5 | -0.304 | 0.6 | 8568* | 1648 | i
CC1(C)C(=O)C2(CCCCC2)C(=O)OC1c1ccc(O)cc1 (stereo unspecified) | 19.5 | 1.61 | 12.6 | -0.567 | 6.5 | x | x | x
CC1(C)CC(=NO)CC(C)(C)N1 | 5.0 | 0.0811 | 13.1 | 0.0163 | 5.4 | x | x | x
CCOC(=O)Cn1c2ccccc2c2nc3ccccc3nc21 | 1.8 | 4.77* | -2.9 | 0.983 | 8.0 | 14192* | 1640 | i
SMILES | HEK293 NFkB inh | D1 allo mod | AP ELISA ortho | hDAT+cocaine | E coli RNAP | D1 PAM confirm | D1 ag no DA | Isoprot counter
O=C(CCC(=O)Nc1nnc(C2CCCCC2)s1)NCc1cccs1 | 15.5 | 3.83* | 6.1 | -0.778 | x | 5740 | 1656 | i
CC1CCCCC1NC(=O)c1ccc(S(=O)(=O)N2CCCC2)cc1 (stereo unspecified) | x | x | x | 0.204 | x | x | x | x
CCOC(=O)C1=C(C)C(c2ccccc2O)NC(=O)N1 (stereo unspecified) | x | x | x | -0.474 | x | x | x | x
CCOc1ccccc1NC(=O)CN(C)S(=O)(=O)c1cccc2nsnc12 | 4.8 | 4.72* | -1.6 | 0.379 | 9.8 | 6432* | 1328 | i
Cc1cc(C(=O)N2CCc3ccccc32)n(-c2ccccc2)n1 | 16.2 | 5.79* | 17.4 | 0.479 | -0.2 | 10356* | 1556 | +
O=C(c1cccs1)N(Cc1ccccn1)Cc1ccco1 | 3.7 | 10.4* | 8.1 | -0.251 | 6.1 | 13228* | 1456 | +
COc1ccccc1-c1nnc(SCC(=O)Nc2nc(-c3ccccc3)cs2)n1C | 25.7 | 2.9* | 3.8 | 0.036 | 3.2 | 4120 | 1444 | i
O=C(Nc1ccccc1)c1ccccc1NC(=O)C1CCCCC1 | x | x | x | -0.253 | x | x | x | x
Cc1ccc(Cn2ncc3c(N4CCCC4)ncnc32)cc1 | 3.3 | 2.71* | -16.1 | 1.11 | 4.1 | 10768* | 1564 | +
CCCn1c(=O)c(C(=O)NCc2ccc(OC)c(OC)c2)c(O)c2ccccc21 | 14.9 | 4.47* | -7.4 | 1.89 | 5.6 | 9276* | 1736 | +
COc1ccc(-c2nc(C#N)c(NC(C)c3ccccc3)o2)cc1OC (stereo unspecified) | 2.3 | 6.81* | 7.7 | x | x | 12956* | x | i
CCC(=O)Nc1ccc(NC(=O)c2cc3ccccc3o2)cc1 | 15.4 | -0.246 | 2.9 | -0.23 | -0.5 | x | x | x
COc1ccc(OC)c(/C=N/c2oc(-c3ccco3)c(-c3ccco3)c2C#N)c1 | 16.9 | 9.5* | 8.2 | -1.78 | 11.6 | 16404* | 1712 | i
C=CCn1c(COc2ccc(CC)cc2)nnc1SC/C(O)=C(\C#N)c1nc2ccccc2[nH]1 | 6.5 | -0.203 | 4.5 | -1.52 | -9.3 | x | x | x
Cc1nn(C(C)C(=O)NNC(=S)Nc2ccc(F)cc2)c(C)c1[N+](=O)[O-] (stereo unspecified) | x | x | x | -0.558 | x | x | x | x
O=S(=O)(c1cc(F)cc(F)c1)N1CCN(c2ncccn2)CC1 | 11.0 | 0.0426 | 5.1 | -0.86 | 3.2 | x | x | x
Cc1onc(-c2ccccc2)c1C(=O)NCC1COc2ccccc2O1 (stereo unspecified) | x | x | x | -0.226 | x | x | x | x
Cc1cc(Nc2ccc(C)c(Br)c2)n2nc(C)nc2n1 | -3.0 | 2.82* | 15.1 | -1.02 | 12.2 | 7632 | 1564 | i
C#CCSc1nnc(-c2cc3c(C(F)(F)F)nn(C)c3s2)n1C | x | x | x | 0.00147 | x | x | x | x
CCCNC(=O)c1cc2c(C(F)(F)F)nn(C)c2s1 | x | x | x | 0.291 | x | x | x | x
CSc1cc(/C=N/O)c(SC)s1 | 9.1 | 6.89* | -0.7 | -0.445 | 7.4 | 12744* | 1664 | i

Bioassay records deposited in PubChem by several laboratories.
